# Measurements reported in ChEMBL document CHEMBL1148787, “Novel substituted (pyridin-3-yl)phenyloxazolidinones: antibacterial agents with reduced activity against monoamine oxidase A and increased solubility” (J Med Chem, 2007).
# How the values were obtained:
# Staphylococcus aureus = experiment: Antibacterial activity against methicillin-susceptible Staphylococcus aureus AP601055; type: functional
# In short: (§1)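 CLSI broth microdilution, 64 to 0.06 µg/mL, 2% DMSO final. Media: S. aureus, Mueller Hinton broth; H. influenzae, MHB plus 0.5% yeast extract, 15 µg/mL hematin, 1.5 µg/mL NAD; S. pneumoniae, MHB plus 0.65% lysed horse blood. 35 °C, aerobic (S. aureus) or 5% CO2.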
# Streptococcus pneumoniae [1] = experiment: Antibacterial activity against penicillin-susceptible Streptococcus pneumoniae AP671401; type: functional; in short: as §1
# Streptococcus pneumoniae [2] = experiment: Antibacterial activity against linezolid-resistant Streptococcus pneumoniae; type: functional
# In short: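 Broth microdilution per CLSI guidelines. Compounds were dissolved in 100% DMSO and diluted to 2% DMSO (v/v), 64 to 0.06 µg/mL, in 2.2% (w/v) Mueller Hinton broth with 0.65% (v/v) lysed horse blood. Plates were incubated at 35 °C in 5% CO2 and read at 620 nm.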
# Haemophilus influenzae = experiment: Antibacterial activity against Haemophilus influenzae ATCC 51907; type: functional; in short: as §1
# [3] = Solubility by nephelometric analysis; type: physicochemical
# In short: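 Nephelometry after diluting compounds into the MAO-A assay mixture (100 mM potassium phosphate, pH 7.4).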
# [4] = biological target: T1, Amine oxidase [flavin-containing] A (Homo sapiens, UniProt P21397); experiment: Inhibition of human liver MAOA expressed in yeast
# T1 sequence (P21397 whole entry): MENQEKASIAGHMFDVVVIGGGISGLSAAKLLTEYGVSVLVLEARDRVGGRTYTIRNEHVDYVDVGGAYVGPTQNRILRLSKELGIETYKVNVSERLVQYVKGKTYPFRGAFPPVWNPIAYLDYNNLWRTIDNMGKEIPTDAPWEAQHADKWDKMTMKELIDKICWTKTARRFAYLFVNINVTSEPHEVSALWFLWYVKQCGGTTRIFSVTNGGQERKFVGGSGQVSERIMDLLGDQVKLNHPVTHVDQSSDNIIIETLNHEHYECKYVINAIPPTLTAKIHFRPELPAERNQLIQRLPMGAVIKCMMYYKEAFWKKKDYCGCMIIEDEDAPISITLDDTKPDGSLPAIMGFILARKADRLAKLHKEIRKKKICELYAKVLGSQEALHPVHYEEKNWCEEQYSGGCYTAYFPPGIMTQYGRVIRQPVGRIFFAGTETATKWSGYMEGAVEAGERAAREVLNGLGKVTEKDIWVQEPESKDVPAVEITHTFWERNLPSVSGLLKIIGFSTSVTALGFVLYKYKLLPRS
# Homo sapiens = organism: Homo sapiens; experiment: Protein binding in human plasma; details: read-out: PPB (converted)
# [5] = Clearance in Wistar rat at 10 mg/kg, iv; type: ADME, organism-based; set-up: dose 10 mg/kg, route intravenous; details: in vivo
# In short: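 Groups of three Wistar Han rats; bolus injection via cannulated jugular vein at 2 or 10 mg/kg. Serial 200 µL whole-blood samples at time intervals; plasma levels by LC-MS/MS; parameters by noncompartmental analysis.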
# Cytochrome P450 1A2 = biological target: T2, Cytochrome P450 1A2 (Homo sapiens, UniProt P05177); experiment: Inhibition of human recombinant CYP1A2; type: ADME
# T2 sequence (P05177 whole entry): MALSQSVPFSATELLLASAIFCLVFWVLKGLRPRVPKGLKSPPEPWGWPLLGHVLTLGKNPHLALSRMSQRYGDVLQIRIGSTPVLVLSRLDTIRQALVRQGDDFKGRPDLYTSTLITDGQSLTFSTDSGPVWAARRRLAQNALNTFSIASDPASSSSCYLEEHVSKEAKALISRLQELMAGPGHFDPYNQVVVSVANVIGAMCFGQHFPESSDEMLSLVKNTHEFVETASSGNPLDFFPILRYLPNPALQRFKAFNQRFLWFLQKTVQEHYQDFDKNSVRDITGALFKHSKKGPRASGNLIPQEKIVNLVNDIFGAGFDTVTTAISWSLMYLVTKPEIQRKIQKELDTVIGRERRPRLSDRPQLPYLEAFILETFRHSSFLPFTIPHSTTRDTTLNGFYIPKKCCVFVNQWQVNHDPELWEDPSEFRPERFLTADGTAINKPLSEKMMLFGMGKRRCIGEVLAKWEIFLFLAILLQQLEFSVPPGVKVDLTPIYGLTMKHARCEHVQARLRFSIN
# In short: (§2)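 Recombinant human P450s, compound at 0.2-20 µM; fluorogenic substrates: 3-cyano-7-ethoxycoumarin (1A2), 7-methoxy-4-trifluoromethylcoumarin (2C9, 2C19), 7-methoxy-4-(aminomethyl)coumarin (2D6). Fluorescence detection; IC50 determined.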
# Cytochrome P450 2C9 = Cytochrome P450 2C9 (Homo sapiens, UniProt P11712); experiment: Inhibition of human recombinant CYP2C9; type: ADME; in short: as §2
# Sequence of Cytochrome P450 2C9 (P11712 whole entry): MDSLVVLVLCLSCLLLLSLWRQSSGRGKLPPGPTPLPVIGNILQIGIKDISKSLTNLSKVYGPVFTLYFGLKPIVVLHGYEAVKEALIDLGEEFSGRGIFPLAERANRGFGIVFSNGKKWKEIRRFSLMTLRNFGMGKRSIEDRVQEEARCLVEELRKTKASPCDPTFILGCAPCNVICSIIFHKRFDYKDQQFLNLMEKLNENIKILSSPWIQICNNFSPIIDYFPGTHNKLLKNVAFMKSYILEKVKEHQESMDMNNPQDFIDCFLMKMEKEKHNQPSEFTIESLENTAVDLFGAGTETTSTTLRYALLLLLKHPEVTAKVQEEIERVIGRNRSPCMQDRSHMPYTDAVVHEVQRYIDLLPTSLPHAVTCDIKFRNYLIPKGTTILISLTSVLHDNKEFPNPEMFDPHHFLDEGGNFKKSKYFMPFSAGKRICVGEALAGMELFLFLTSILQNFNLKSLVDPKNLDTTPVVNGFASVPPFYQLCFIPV
# Cytochrome P450 2C19 = Cytochrome P450 2C19 (Homo sapiens, UniProt P33261); experiment: Inhibition of human recombinant CYP2C19; type: ADME; in short: as §2
# Sequence of Cytochrome P450 2C19 (P33261 whole entry): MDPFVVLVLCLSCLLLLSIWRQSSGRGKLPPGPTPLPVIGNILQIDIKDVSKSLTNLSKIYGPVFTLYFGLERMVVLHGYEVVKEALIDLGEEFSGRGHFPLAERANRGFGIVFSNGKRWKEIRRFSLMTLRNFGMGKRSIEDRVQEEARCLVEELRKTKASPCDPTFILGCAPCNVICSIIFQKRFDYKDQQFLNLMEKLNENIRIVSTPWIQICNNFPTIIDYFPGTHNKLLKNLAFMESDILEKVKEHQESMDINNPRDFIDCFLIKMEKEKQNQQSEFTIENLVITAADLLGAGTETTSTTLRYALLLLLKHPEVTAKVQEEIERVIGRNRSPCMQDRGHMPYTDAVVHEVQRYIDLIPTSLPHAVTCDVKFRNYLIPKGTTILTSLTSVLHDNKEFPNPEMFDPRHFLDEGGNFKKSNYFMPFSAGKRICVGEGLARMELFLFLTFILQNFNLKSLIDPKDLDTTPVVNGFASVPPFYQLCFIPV
# Cytochrome P450 2D6 = Cytochrome P450 2D6 (Homo sapiens, UniProt P10635); experiment: Inhibition of human recombinant CYP2D6; type: ADME; in short: as §2
# Sequence of Cytochrome P450 2D6 (P10635 whole entry): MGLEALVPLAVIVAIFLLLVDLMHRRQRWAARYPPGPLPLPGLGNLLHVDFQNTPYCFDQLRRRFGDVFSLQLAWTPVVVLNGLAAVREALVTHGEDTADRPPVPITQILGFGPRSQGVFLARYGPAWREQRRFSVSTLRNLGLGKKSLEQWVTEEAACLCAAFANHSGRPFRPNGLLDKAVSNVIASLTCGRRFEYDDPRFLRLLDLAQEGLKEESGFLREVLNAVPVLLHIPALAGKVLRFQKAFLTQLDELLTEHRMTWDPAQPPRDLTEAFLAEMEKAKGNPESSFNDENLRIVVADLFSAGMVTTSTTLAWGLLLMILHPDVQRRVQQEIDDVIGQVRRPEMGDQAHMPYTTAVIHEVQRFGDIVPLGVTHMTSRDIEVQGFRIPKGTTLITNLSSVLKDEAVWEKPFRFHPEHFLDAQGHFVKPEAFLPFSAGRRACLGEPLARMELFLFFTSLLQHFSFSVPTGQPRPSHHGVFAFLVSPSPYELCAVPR
# Cytochrome P450 3A4 = Cytochrome P450 3A4 (Homo sapiens, UniProt P08684); experiment: Inhibition of human recombinant CYP3A4; type: ADME
# Sequence of Cytochrome P450 3A4 (P08684 whole entry): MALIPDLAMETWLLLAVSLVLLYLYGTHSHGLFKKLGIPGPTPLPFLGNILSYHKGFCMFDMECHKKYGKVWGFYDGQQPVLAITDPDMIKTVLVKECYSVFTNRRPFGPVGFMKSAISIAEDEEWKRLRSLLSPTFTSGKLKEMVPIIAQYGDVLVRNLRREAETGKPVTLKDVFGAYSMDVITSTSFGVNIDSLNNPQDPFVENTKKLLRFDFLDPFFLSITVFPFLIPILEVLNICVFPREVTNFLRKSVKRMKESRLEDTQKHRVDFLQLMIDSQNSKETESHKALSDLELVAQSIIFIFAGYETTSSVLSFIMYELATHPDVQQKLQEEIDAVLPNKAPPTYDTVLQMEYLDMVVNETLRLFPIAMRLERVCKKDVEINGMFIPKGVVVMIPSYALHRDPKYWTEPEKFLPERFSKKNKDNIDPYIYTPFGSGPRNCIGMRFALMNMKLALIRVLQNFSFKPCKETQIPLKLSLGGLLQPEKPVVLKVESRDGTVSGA
Structure (SMILES),MIC (Staphylococcus aureus) [µg/mL],MIC (Streptococcus pneumoniae [1]) [µg/mL],MIC (Streptococcus pneumoniae [2]) [µg/mL],MIC (Haemophilus influenzae) [µg/mL],solubility kinetic [3] [µM],Ki [4] [µM],fraction unbound (Homo sapiens),clearance [5] [mL/min/kg],IC50 (Cytochrome P450 1A2) [µM],IC50 (Cytochrome P450 2C9) [µM],IC50 (Cytochrome P450 2C19) [µM],IC50 (Cytochrome P450 2D6) [µM],IC50 (Cytochrome P450 3A4) [µM]
CO[C@@H](C)c1ccc(-c2ccc(N3C[C@H](Cn4ccnn4)OC3=O)cc2F)cn1,1,0.25,4,16,> 400,2.5,,,,,,,
CC(C)(O)c1ccc(-c2ccc(N3C[C@H](Cn4ccnn4)OC3=O)cc2F)cn1,1,0.25,2,8,200,6,,,,,,,
O=C1O[C@@H](Cn2ccnn2)CN1c1ccc(-c2ccc(C(O)C3CCNCC3)nc2)c(F)c1 (stereo partly specified),64,4,32,64,> 400,136,,,,,,,
CC(C)NCC(O)c1ccc(-c2ccc(N3C[C@H](Cn4ccnn4)OC3=O)cc2F)cn1 (stereo partly specified),4,0.5,2,4,> 400,> 178,,,,,,,
CN(C)CC(O)c1ccc(-c2ccc(N3C[C@H](Cn4ccnn4)OC3=O)cc2F)cn1 (stereo partly specified),4,0.25,2,4,> 400,> 178,,,,,,,
CC(=O)c1ccc(-c2ccc(N3C[C@H](Cn4ccnn4)OC3=O)cc2F)cn1,0.25,< 0.06,0.5,2,50,0.7,,,,,,,
O=C(c1ccc(-c2ccc(N3C[C@H](Cn4ccnn4)OC3=O)cc2F)cn1)C1CNC1,8,1,4,16,200,4.5,,,,,,,
O=C(Cn1ccnc1)c1ccc(-c2ccc(N3C[C@H](Cn4ccnn4)OC3=O)cc2F)cn1,0.25,,0.5,2,12.5,> 12,,,,,,,
COCc1ccc(-c2ccc(N3C[C@H](Cn4ccnn4)OC3=O)cc2F)cn1,0.5,0.13,1,4,100,1.7,,,,,,,
CO[C@H](C)c1ccc(-c2ccc(N3C[C@H](Cn4ccnn4)OC3=O)cc2F)cn1,1,0.25,2,8,> 400,3,,,,,,,
CN1CCN(CCCC(=O)c2ccc(-c3ccc(N4C[C@H](Cn5ccnn5)OC4=O)cc3F)cn2)CC1,1,< 0.06,0.5,8,> 400,10.5,0.5,,,,,,
O=C(CCCN1CCOCC1)c1ccc(-c2ccc(N3C[C@H](Cn4ccnn4)OC3=O)cc2F)cn1,0.5,0.13,0.5,4,100,,0.35,,,,,,
Cc1cn(CC(=O)c2ccc(-c3ccc(N4C[C@H](Cn5ccnn5)OC4=O)cc3F)cn2)cn1,0.5,< 0.06,0.5,2,12.5,> 5.6,0.31,> 100,> 20,> 20,> 20,> 20,> 20
CN1CCN(CCCC(O)c2ccc(-c3ccc(N4C[C@H](Cn5ccnn5)OC4=O)cc3F)cn2)CC1 (stereo partly specified),2,0.25,1,8,> 400,41,,,,,,,
O=C1O[C@@H](Cn2ccnn2)CN1c1ccc(-c2ccc(C(O)CN3CCOCC3)nc2)c(F)c1 (stereo partly specified),1,0.25,2,4,> 400,,0.67,,,,,,
CC(C)C(O)c1ccc(-c2ccc(N3C[C@H](Cn4ccnn4)OC3=O)cc2F)cn1 (stereo partly specified),0.5,0.25,2,16,> 400,11.3,,,,,,,
O=C1O[C@@H](Cn2ccnn2)CN1c1ccc(-c2cccnc2)c(F)c1,0.25,< 0.06,1,2,12.5,< 0.3,,,> 20,> 20,> 20,6.6,6.8
O=C1O[C@@H](Cn2ccnn2)CN1c1ccc(-c2ccc(CO)nc2)c(F)c1,0.25,0.13,1,1,100,,,,> 20,> 20,> 20,> 20,> 20
C[C@@H](O)c1ccc(-c2ccc(N3C[C@H](Cn4ccnn4)OC3=O)cc2F)cn1,0.25,< 0.06,1,2,> 400,4.3,,,,,,,
O=C1O[C@@H](Cn2ccnn2)CN1c1ccc(-c2ccc(C(O)C3CNC3)nc2)c(F)c1 (stereo partly specified),64,16,> 64,64,> 400,58,,,,,,,
